Measurements from ChEMBL document CHEMBL5058577, “EUbOPEN Chemogenomics Library 2 (Multiplex)” (2022).

Test system: U2OS
Experiment: Multiplex assay against U2OS
Format: toxicity, cell-based
Details: human
In short: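 Phenotypes for tubulin, mitochondrial mass and membrane permeability are expressed as per cents of healthy-nucleus cells. Cells were stained live at seeding with Hoechst33342, BioTracker Green Microtubule Cytoskeleton Dye, MitoTracker Red and Annexin V Alexa Fluor 680, then imaged after compound addition on a CQ1 microscope at 37°C and 5% CO2. Machine-learning gating in CellPathfinder separated Hoechst high-intensity objects from normal cells, divided normal cells by nuclear state (healthy, pyknosed, fragmented) and divided pyknosed cells into mitotic or apoptotic.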

[1] = 12 h, 1 µM, compound concentration 1 uM, replicate 1
[2] = 12 h, 1 µM, compound concentration 1 uM, replicate 2
[3] = 12 h, 10 µM, compound concentration 10 uM, replicate 1
[4] = 12 h, 10 µM, compound concentration 10 uM, replicate 2
[5] = 24 h, 1 µM, compound concentration 1 uM, replicate 1
[6] = 24 h, 1 µM, compound concentration 1 uM, replicate 2
[7] = 24 h, 10 µM, compound concentration 10 uM, replicate 1
[8] = 24 h, 10 µM, compound concentration 10 uM, replicate 2
[9] = 48 h, 1 µM, compound concentration 1 uM, replicate 1
[10] = 48 h, 1 µM, compound concentration 1 uM, replicate 2
[11] = 48 h, 10 µM, compound concentration 10 uM, replicate 1
[12] = 48 h, 10 µM, compound concentration 10 uM, replicate 2

O=c1ccc2ccc(OCCCCN3CCN(c4cccc5sccc45)CC3)cc2[nH]1 [BREXPIPRAZOLE]
Population Apoptotic (%) [1]: 73% | Population Fragmented Nuclei (%) [1]: 23% | Population Healthy Nuclei (%) [1]: 62% | Population Hoechst High Intensity Objects (%) [1]: 6% | Population Membrane Permeable-Phenotype (%) [1]: 40% | Population Mitochondria Different-Phenotype (%) [1]: 19% | Population Mitotic Cells (%) [1]: 26% | Population Normal (%) [1]: 93% | Population Pyknosed Nuclei (%) [1]: 13% | Population Tubulin-Different-Phenotype (%) [1]: 36% | Total Cell Count [1]: 178 | Population Apoptotic (%) [2]: 55% | Population Fragmented Nuclei (%) [2]: 16% | Population Healthy Nuclei (%) [2]: 69% | Population Hoechst High Intensity Objects (%) [2]: 2% | Population Membrane Permeable-Phenotype (%) [2]: 32% | Population Mitochondria Different-Phenotype (%) [2]: 24% | Population Mitotic Cells (%) [2]: 44% | Population Normal (%) [2]: 97% | Population Pyknosed Nuclei (%) [2]: 14% | Population Tubulin-Different-Phenotype (%) [2]: 30% | Total Cell Count [2]: 126 | Population Apoptotic (%) [3]: 86% | Population Fragmented Nuclei (%) [3]: 31% | Population Healthy Nuclei (%) [3]: 27% | Population Hoechst High Intensity Objects (%) [3]: 6% | Population Membrane Permeable-Phenotype (%) [3]: 57% | Population Mitochondria Different-Phenotype (%) [3]: 82% | Population Mitotic Cells (%) [3]: 13% | Population Normal (%) [3]: 93% | Population Pyknosed Nuclei (%) [3]: 41% | Population Tubulin-Different-Phenotype (%) [3]: 83% | Total Cell Count [3]: 220 | Population Apoptotic (%) [4]: 82% | Population Fragmented Nuclei (%) [4]: 21% | Population Healthy Nuclei (%) [4]: 43% | Population Hoechst High Intensity Objects (%) [4]: 9% | Population Membrane Permeable-Phenotype (%) [4]: 53% | Population Mitochondria Different-Phenotype (%) [4]: 90% | Population Mitotic Cells (%) [4]: 17% | Population Normal (%) [4]: 90% | Population Pyknosed Nuclei (%) [4]: 35% | Population Tubulin-Different-Phenotype (%) [4]: 95% | Total Cell Count [4]: 109 | Population Apoptotic (%) [5]: 68% | Population Fragmented Nuclei (%) [5]: 26% | Population Healthy Nuclei (%) [5]: 55% | Population Hoechst High Intensity Objects (%) [5]: 3% | Population Membrane Permeable-Phenotype (%) [5]: 19% | Population Mitochondria Different-Phenotype (%) [5]: 22% | Population Mitotic Cells (%) [5]: 31% | Population Normal (%) [5]: 96% | Population Pyknosed Nuclei (%) [5]: 18% | Population Tubulin-Different-Phenotype (%) [5]: 18% | Total Cell Count [5]: 181 | Population Apoptotic (%) [6]: 66% | Population Fragmented Nuclei (%) [6]: 12% | Population Healthy Nuclei (%) [6]: 67% | Population Membrane Permeable-Phenotype (%) [6]: 22% | Population Mitochondria Different-Phenotype (%) [6]: 28% | Population Mitotic Cells (%) [6]: 33% | Population Pyknosed Nuclei (%) [6]: 19% | Population Tubulin-Different-Phenotype (%) [6]: 16% | Total Cell Count [6]: 128 | Population Apoptotic (%) [7]: 93% | Population Fragmented Nuclei (%) [7]: 30% | Population Healthy Nuclei (%) [7]: 25% | Population Hoechst High Intensity Objects (%) [7]: 13% | Population Membrane Permeable-Phenotype (%) [7]: 47% | Population Mitochondria Different-Phenotype (%) [7]: 67% | Population Mitotic Cells (%) [7]: 6% | Population Normal (%) [7]: 86% | Population Pyknosed Nuclei (%) [7]: 44% | Population Tubulin-Different-Phenotype (%) [7]: 76% | Total Cell Count [7]: 213 | Population Apoptotic (%) [8]: 91% | Population Fragmented Nuclei (%) [8]: 19% | Population Healthy Nuclei (%) [8]: 26% | Population Hoechst High Intensity Objects (%) [8]: 22% | Population Membrane Permeable-Phenotype (%) [8]: 56% | Population Mitochondria Different-Phenotype (%) [8]: 86% | Population Mitotic Cells (%) [8]: 8% | Population Normal (%) [8]: 77% | Population Pyknosed Nuclei (%) [8]: 54% | Population Tubulin-Different-Phenotype (%) [8]: 91% | Total Cell Count [8]: 112 | Population Apoptotic (%) [9]: 64% | Population Fragmented Nuclei (%) [9]: 21% | Population Healthy Nuclei (%) [9]: 61% | Population Hoechst High Intensity Objects (%) [9]: 4% | Population Membrane Permeable-Phenotype (%) [9]: 9% | Population Mitochondria Different-Phenotype (%) [9]: 12% | Population Mitotic Cells (%) [9]: 35% | Population Normal (%) [9]: 95% | Population Pyknosed Nuclei (%) [9]: 16% | Population Tubulin-Different-Phenotype (%) [9]: 8% | Total Cell Count [9]: 240 | Population Apoptotic (%) [10]: 73% | Population Fragmented Nuclei (%) [10]: 22% | Population Healthy Nuclei (%) [10]: 56% | Population Hoechst High Intensity Objects (%) [10]: 2% | Population Membrane Permeable-Phenotype (%) [10]: 34% | Population Mitochondria Different-Phenotype (%) [10]: 31% | Population Mitotic Cells (%) [10]: 26% | Population Normal (%) [10]: 97% | Population Pyknosed Nuclei (%) [10]: 21% | Population Tubulin-Different-Phenotype (%) [10]: 18% | Total Cell Count [10]: 161 | Population Apoptotic (%) [11]: 96% | Population Fragmented Nuclei (%) [11]: 45% | Population Healthy Nuclei (%) [11]: 12% | Population Hoechst High Intensity Objects (%) [11]: 26% | Population Membrane Permeable-Phenotype (%) [11]: 45% | Population Mitochondria Different-Phenotype (%) [11]: 30% | Population Mitotic Cells (%) [11]: 3% | Population Normal (%) [11]: 73% | Population Pyknosed Nuclei (%) [11]: 41% | Population Tubulin-Different-Phenotype (%) [11]: 40% | Total Cell Count [11]: 215 | Population Apoptotic (%) [12]: 100% | Population Fragmented Nuclei (%) [12]: 29% | Population Healthy Nuclei (%) [12]: 14% | Population Hoechst High Intensity Objects (%) [12]: 32% | Population Membrane Permeable-Phenotype (%) [12]: 70% | Population Mitochondria Different-Phenotype (%) [12]: 90% | Population Mitotic Cells (%) [12]: 0% | Population Normal (%) [12]: 67% | Population Pyknosed Nuclei (%) [12]: 56% | Population Tubulin-Different-Phenotype (%) [12]: 90% | Total Cell Count [12]: 105
